From PMC3954500 (Journal of Medicinal Chemistry, 2014)

Legend:
[1] = target: hA2AAR (Homo sapiens, UniProt P29274); experiment: Radioligand binding at hA2AAR; conditions: 4a versus truncated 4′-thioadenosine derivative 2
[2] = target: T1, hA3AR (Homo sapiens, UniProt P0DMS8); experiment: cAMP functional assay at the hA3AR expressed in CHO cells; assay type: cell-based; conditions: for functional behaviour at hA3AR: cAMP assay, CHO cells; for Emax at 10 µM: CHO, read-out: maximal stimulation of cAMP formation / % activation relative to the full agonist 16 (= 100%)
T1 sequence (P0DMS8 1-318): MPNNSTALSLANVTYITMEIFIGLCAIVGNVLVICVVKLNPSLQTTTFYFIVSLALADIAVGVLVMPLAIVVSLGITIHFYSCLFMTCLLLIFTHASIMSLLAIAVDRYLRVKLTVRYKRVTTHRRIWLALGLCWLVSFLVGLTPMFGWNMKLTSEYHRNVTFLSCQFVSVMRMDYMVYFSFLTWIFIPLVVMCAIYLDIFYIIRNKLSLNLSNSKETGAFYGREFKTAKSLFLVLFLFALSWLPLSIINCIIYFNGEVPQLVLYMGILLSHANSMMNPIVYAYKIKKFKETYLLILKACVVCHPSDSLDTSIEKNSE
Outline: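 Recombinant hA3AR-CHO cells, plated 24 h, washed with DMEM/50 mM HEPES pH 7.4. Treated with agonists and/or test compound plus rolipram (10 μM) and adenosine deaminase (3 units/mL); forskolin (10 μM) added at 45 min, incubation continued 15 min. Lysed with ice-cold 0.1 M HCl. cAMP quantified by PKA competition with [3H]cAMP (2 nM), GF/C filtration, scintillation, against cAMP standard curve. Mean ± SEM.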

[3] = tested on: A1, A2A, and A3ARs; conditions: read-out: EC50 for activation of A1, A2A, and A3ARs; ref [5]; cited from earlier work
[4] = tested on: A2BAR; conditions: read-out: EC50 for activation of A2BAR; ref [5]; cited from earlier work

hA2AAR, sequence (P29274 whole entry, the tested form may be a part): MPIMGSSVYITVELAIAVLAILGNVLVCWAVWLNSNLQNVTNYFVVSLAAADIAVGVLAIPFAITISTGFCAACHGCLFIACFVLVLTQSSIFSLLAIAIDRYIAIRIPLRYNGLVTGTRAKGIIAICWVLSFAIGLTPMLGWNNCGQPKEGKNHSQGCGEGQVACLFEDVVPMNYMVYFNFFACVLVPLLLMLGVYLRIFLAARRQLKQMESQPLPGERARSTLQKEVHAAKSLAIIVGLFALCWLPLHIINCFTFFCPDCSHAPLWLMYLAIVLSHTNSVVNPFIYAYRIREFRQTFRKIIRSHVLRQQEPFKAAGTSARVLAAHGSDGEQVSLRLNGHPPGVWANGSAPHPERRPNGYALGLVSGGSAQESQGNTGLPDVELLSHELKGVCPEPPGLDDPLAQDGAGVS

Row | functional behaviour at hA3AR [2] | Emax at 10 µM [2] | SMILES | further results
1 | – | – | CCCCC#Cc1nc(N)c2ncn([C@H]3[C@H](O)[C@H](O)[C@@H]4C[C@@H]43)c2n1 [4a, (1R,2R,3S,4R,5S)-4-(6-Amino-2-(hex-1-ynyl)-9H-purin-9-yl)bicyclo[3.1.0]hexane-2,3-diol] | fold less potent than 2 in binding affinity at the hA2AAR [1]: 14 fold and ≈ 14 fold
2 | partial agonist | – | CCCCC#Cc1nc(NC)c2ncn([C@H]3[C@H](O)[C@H](O)[C@@H]4C[C@@H]43)c2n1 [4b] | –
3 | partial agonists | 15.5 ± 6.7% | CCCCC#Cc1nc(NCC)c2ncn([C@H]3[C@H](O)[C@H](O)[C@@H]4C[C@@H]43)c2n1 [4c, (1R,2R,3S,4R,5S)-4-(6-(ethylamino)-2-(hex-1-ynyl)-9H-purin-9-yl)bicyclo[3.1.0]hexane-2,3-diol] | –
4 | partial agonists | 19.8 ± 4.6% | CCCCC#Cc1nc(NC2CC2)c2ncn([C@H]3[C@H](O)[C@H](O)[C@@H]4C[C@@H]43)c2n1 [4d, (1R,2R,3S,4R,5S)-4-(6-(Cyclopropylamino)-2-(hex-1-ynyl)-9H-purin-9-yl)bicyclo[3.1.0]hexane-2,3-diol] | –
5 | partial agonists | 27.1 ± 14.6% | CCCCC#Cc1nc(NC2CCCC2)c2ncn([C@H]3[C@H](O)[C@H](O)[C@@H]4C[C@@H]43)c2n1 [4e, (1R,2R,3S,4R,5S)-4-(6-(Cyclopentylamino)-2-(hex-1-ynyl)-9H-purin-9-yl)bicyclo[3.1.0]hexane-2,3-diol] | –
6 | antagonists | – | CCCCC#Cc1nc(NCc2cccc(I)c2)c2ncn([C@H]3[C@H](O)[C@H](O)[C@@H]4C[C@@H]43)c2n1 [4f, (1R,2R,3S,4R,5S)-4-(6-(3-Iodobenzylamino)-2-(hex-1-ynyl)-9H-purin-9-yl)bicyclo[3.1.0]hexane-2,3-diol] | –
7 | antagonists | – | CCCCC#Cc1nc(NCc2cccc(Br)c2)c2ncn([C@H]3[C@H](O)[C@H](O)[C@@H]4C[C@@H]43)c2n1 [4g, (1R,2R,3S,4R,5S)-4-(6-(3-Bromobenzylamino)-2-(hex-1-ynyl)-9H-purin-9-yl)bicyclo[3.1.0]hexane-2,3-diol] | –
8 | antagonists | – | CCCCC#Cc1nc(NCc2cccc(Cl)c2)c2ncn([C@H]3[C@H](O)[C@H](O)[C@@H]4C[C@@H]43)c2n1 [4h, (1R,2R,3S,4R,5S)-4-(6-(3-Chlorobenzylamino)-2-(hex-1-ynyl)-9H-purin-9-yl)bicyclo[3.1.0] hexane-2,3-diol] | –
9 | partial agonists | 18.9 ± 7.5% | CCCCC#Cc1nc(NCc2cccc(F)c2)c2ncn([C@H]3[C@H](O)[C@H](O)[C@@H]4C[C@@H]43)c2n1 [4i, (1R,2R,3S,4R,5S)-4-(6-(3-Fluorobenzylamino)-2-(hex-1-ynyl)-9H-purin-9-yl)bicyclo[3.1.0] hexane-2,3-diol] | –
